Tests used:
Phospholipase D1 = target: T1, Phospholipase D1 (Homo sapiens, UniProt Q13393); assay: Inhibition of PLD1 (unknown origin) expressed in human Calu1 cells by cell-based assay; set-up: species or system Calu-1
T1 sequence (Q13393 whole entry): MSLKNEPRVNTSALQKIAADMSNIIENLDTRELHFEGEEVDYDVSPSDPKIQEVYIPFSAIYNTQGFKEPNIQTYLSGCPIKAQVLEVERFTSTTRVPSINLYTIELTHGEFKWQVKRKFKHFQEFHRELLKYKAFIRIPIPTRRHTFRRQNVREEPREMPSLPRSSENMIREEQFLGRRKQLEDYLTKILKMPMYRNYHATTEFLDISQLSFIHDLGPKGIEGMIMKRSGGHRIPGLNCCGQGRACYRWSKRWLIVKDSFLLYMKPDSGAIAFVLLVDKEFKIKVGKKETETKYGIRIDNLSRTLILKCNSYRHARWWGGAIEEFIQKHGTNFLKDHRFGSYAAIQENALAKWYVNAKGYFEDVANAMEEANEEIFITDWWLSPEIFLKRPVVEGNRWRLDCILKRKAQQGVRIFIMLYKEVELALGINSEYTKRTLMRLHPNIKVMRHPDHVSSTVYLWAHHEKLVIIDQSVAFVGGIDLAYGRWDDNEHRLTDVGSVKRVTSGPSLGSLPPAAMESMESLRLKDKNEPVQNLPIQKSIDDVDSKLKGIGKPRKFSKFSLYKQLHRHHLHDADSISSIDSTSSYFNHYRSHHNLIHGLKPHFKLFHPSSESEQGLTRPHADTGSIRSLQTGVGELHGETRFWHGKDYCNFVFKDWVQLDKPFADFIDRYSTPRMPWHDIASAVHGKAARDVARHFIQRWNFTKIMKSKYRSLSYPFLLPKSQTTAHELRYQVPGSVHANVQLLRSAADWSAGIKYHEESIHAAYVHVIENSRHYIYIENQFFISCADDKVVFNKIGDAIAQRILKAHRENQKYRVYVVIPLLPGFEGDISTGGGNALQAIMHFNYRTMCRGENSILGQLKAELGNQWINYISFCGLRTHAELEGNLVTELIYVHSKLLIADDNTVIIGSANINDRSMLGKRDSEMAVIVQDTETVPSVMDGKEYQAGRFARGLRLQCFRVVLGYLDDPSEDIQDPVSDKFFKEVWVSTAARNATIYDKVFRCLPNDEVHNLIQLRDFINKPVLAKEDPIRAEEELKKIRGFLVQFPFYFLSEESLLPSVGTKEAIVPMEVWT

Calu-1 [1] = assay: Selectivity ratio of IC50 for PLD2 (unknown origin) expressed in HEK293-gfp cells to IC50 for PLD1 (unknown origin) expressed in human Calu1 cells; format: cell-based
Procedure, shortened: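 Both IC50s come from cellular assays. PLD1 was measured in Calu-1 cells and PLD2 in HEK293-gfp PLD2 cells. Each IC50 was determined in triplicate. The value is the PLD2 IC50 divided by the PLD1 IC50.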

Phospholipase D2 = Phospholipase D2 (Homo sapiens, UniProt O14939); assay: Inhibition of PLD2 (unknown origin) expressed in HEK293-gfp cells by cell-based assay
Chain of Phospholipase D2 (O14939 whole entry): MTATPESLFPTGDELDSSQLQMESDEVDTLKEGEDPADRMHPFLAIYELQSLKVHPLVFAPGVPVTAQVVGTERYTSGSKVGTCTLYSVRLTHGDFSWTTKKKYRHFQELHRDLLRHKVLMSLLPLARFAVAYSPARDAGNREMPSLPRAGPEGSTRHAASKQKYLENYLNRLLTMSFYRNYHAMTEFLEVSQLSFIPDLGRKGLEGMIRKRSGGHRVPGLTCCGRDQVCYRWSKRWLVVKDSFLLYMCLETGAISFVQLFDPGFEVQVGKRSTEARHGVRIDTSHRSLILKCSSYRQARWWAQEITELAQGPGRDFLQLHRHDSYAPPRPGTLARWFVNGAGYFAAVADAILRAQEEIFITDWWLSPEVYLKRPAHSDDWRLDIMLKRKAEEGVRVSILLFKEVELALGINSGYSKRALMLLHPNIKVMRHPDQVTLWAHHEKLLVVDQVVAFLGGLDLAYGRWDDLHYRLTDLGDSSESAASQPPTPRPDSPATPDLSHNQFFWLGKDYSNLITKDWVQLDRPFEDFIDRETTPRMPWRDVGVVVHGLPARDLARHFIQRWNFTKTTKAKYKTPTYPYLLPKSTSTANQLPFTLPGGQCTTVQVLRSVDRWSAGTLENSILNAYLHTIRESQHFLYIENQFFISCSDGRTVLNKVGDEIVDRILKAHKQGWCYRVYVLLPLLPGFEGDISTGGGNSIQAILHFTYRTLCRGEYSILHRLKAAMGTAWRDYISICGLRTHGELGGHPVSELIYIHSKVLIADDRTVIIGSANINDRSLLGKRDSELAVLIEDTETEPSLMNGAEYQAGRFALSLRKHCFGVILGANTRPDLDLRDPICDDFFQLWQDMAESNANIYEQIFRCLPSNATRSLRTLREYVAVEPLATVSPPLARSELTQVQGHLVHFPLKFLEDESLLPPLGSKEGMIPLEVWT
Procedure, shortened: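 Cellular assay in HEK293-gfp PLD2 cells; each IC50 determined in triplicate.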

Calu-1 [2] = assay: Selectivity ratio of IC50 for PLD1 (unknown origin) expressed in human Calu1 cells to IC50 for PLD2 (unknown origin) expressed in HEK293-gfp cells; format: cell-based
D(2) dopamine receptor = D(2) dopamine receptor (Homo sapiens, UniProt P14416); assay: Inhibition of dopamine D2 receptor (unknown origin)
Chain of D(2) dopamine receptor (P14416 whole entry): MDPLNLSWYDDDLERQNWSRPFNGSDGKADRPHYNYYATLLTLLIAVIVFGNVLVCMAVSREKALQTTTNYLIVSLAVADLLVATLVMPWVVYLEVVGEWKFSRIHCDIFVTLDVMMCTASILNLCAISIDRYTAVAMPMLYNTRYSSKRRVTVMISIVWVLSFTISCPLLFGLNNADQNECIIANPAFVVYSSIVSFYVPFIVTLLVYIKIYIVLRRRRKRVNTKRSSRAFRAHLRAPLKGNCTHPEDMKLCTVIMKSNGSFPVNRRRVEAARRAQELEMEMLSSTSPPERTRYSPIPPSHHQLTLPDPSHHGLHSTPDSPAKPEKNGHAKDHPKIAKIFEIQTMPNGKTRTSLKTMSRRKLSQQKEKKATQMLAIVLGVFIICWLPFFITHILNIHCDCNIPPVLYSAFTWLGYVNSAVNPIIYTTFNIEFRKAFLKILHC

Structure (SMILES)	IC50 (Phospholipase D1) [nM]	Ratio IC50 (Calu-1 [1])	IC50 (Phospholipase D2) [nM]	Ratio IC50 (Calu-1 [2])	IC50 (D(2) dopamine receptor) [µM]
O=C(NCCN1CC2CC(n3c(=O)[nH]c4ccccc43)CC2C1)c1cc2cc(F)ccc2[nH]1 (stereo not drawn)	230	5.4	1240	–	–
O=C(NCCN1CC2CC(n3c(=O)[nH]c4ccccc43)CC2C1)c1ccc2ccccc2c1 (stereo not drawn)	244	7.3	–	–	–
CC1CC(n2c(=O)[nH]c3ccccc32)CCN1CCNC(=O)[C@@H]1C[C@H]1c1ccccc1 (relative stereo)	115	24	–	–	–
CC(CNC(=O)c1cc2ccccc2[nH]1)N1CCC2(CC1)C(=O)NCN2c1ccccc1 (racemic)	21	–	6	3	–
CC(CNC(=O)c1ccc(F)c(F)c1)N1CCC2(CC1)C(=O)NCN2c1ccccc1 (racemic)	1080	–	17	63	–
CC(CNC(=O)c1ccc2ccccc2c1)N1CCC2(CC1)C(=O)NCN2c1ccccc1 (racemic)	315	–	64	5	–
CC(CNC(=O)c1ccc(Br)cc1)N1CCC2(CC1)C(=O)NCN2c1ccccc1 (racemic)	230	–	120	2	–
O=C(NCCN1CC2CC(n3c(=O)[nH]c4ccccc43)CC2C1)c1ccc(Br)cc1 (stereo not drawn)	468	5.5	–	–	–
CC1CC(n2c(=O)[nH]c3ccccc32)CCN1CCNC(=O)c1ccc(F)cc1 (stereo not drawn)	636	11.5	–	–	–
O=C(NCCN1CC2CC(n3c(=O)[nH]c4ccccc43)CC2C1)c1cc2ccccc2[nH]1 (stereo not drawn)	72	3	220	–	–
O=C(NCCN1CCC(n2c(=O)[nH]c3ccccc32)C(F)C1)c1ccc(F)c(F)c1 (stereo not drawn)	21	4.7	–	–	> 10
O=C(NCCN1CC2CC(n3c(=O)[nH]c4ccccc43)CC2C1)c1ccc(F)c(F)c1 (stereo not drawn)	820	3.9	3250	–	–
CC(CNC(=O)c1ccc(F)cc1)N1CCC2(CC1)C(=O)NCN2c1ccccc1 (racemic)	1490	–	290	5	–
O=C(NCCN1CC2CC(n3c(=O)[nH]c4ccccc43)CC2C1)c1ccc(F)cc1 (stereo not drawn)	870	4	3570	–	–
O=C(NCCN1CC2CC(n3c(=O)[nH]c4ccccc43)CC2C1)[C@@H]1C[C@H]1c1ccccc1 (relative stereo)	1080	–	115	–	–
CC(CNC(=O)c1cc2cc(F)ccc2[nH]1)N1CCC2(CC1)C(=O)NCN2c1ccccc1 (racemic)	35	–	18	2	–

From ChEMBL document CHEMBL3352006, “Further evaluation of novel structural modifications to scaffolds that engender PLD isoform selective inhibition” (Bioorg Med Chem Lett, 2014)
